The text below walks through data of paper PMC9753537 (ACS Omega, 2022).

This assay deals with urease (Canavalia ensiformis, UniProt P07374). As to the kind of experiment: In vitro urease inhibition assay. Type of assay: biochemical. A digest of the protocol:
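Enzyme preincubated with test compound in phosphate buffer (pH 6.8) for 10 min at 37 °C, then phenol and alkali reagents added. Absorbance read at 625 nm, with thiourea as the standard inhibitor. Percent inhibition calculated from absorbance, run in triplicate.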

The structures appear in SMILES notation.

Chain of urease (P07374 whole entry, looked up): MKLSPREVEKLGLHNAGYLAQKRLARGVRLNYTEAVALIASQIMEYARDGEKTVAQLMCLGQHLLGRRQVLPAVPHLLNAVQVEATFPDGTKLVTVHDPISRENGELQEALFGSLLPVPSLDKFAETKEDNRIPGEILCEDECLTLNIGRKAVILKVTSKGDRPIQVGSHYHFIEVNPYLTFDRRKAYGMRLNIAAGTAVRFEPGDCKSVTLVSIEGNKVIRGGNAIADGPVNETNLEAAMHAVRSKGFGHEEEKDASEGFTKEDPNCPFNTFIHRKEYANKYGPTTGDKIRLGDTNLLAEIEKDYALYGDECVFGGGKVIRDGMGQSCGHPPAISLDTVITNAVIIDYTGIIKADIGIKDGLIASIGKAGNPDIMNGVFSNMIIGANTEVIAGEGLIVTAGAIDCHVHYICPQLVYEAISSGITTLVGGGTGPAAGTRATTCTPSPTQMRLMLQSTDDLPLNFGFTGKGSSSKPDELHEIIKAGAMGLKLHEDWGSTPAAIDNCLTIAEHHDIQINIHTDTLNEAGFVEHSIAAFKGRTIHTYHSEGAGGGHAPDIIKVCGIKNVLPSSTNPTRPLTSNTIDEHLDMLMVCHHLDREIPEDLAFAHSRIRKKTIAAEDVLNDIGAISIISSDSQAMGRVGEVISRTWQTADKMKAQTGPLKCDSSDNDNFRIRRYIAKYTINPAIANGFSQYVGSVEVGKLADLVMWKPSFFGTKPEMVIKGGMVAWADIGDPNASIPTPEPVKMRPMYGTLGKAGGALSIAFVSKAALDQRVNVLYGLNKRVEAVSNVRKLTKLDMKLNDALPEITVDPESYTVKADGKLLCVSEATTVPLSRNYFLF

In general, IC50 refers to the point on the concentration scale where inhibition reaches its midpoint. The low end stands for higher potency, the high end for lower potency. In turn, `CC(C(=O)NN=Cc1cccc2ccccc12)c1ccc(-c2ccccc2)c(F)c1` (stereo not drawn) [Compound 4, 2-(2-Fluoro-[1,1′-biphenyl]-4-yl)-N′-(naphthalen-1-ylmethylene)propanehydrazide] showed an IC50 of 53.7 ± 3.81 µM.
In turn, `CC(C(=O)NN=Cc1ccc(O)c(O)c1O)c1ccc(-c2ccccc2)c(F)c1` (stereo not drawn) [Compound 5, 2-(2-Fluoro-[1,1′-biphenyl]-4-yl)-N′-(2,3,4-trihydroxybenzylidene)propanehydrazide] had an IC50 of 25.1 ± 1.13 µM. Against the preceding compound, the IC50 is about 2.1-fold lower.
The figure for `CC(C(=O)NN=Cc1ccccc1N)c1ccc(-c2ccccc2)c(F)c1` (stereo not drawn) [Compound 6, N′-(2-Aminobenzylidene)-2-(2-fluoro-[1,1′-biphenyl]-4-yl)propanehydrazide] is 53.7 ± 3.82 µM.
The figure for `CC(C(=O)NN=Cc1cccc([N+](=O)[O-])c1)c1ccc(-c2ccccc2)c(F)c1` (stereo not drawn) [Compound 7, 2-(2-Fluoro-[1,1′-biphenyl]-4-yl)-N′-(3-nitrobenzylidene)propanehydrazide] is 29.2 ± 1.12 µM; for `COc1ccc(Br)cc1C=NNC(=O)C(C)c1ccc(-c2ccccc2)c(F)c1` (stereo not drawn) [Compound 8, N′-(5-Bromo-2-methoxybenzylidene)-2-(2-fluoro-[1,1′-biphenyl]-4-yl)propanehydrazide] it is 58.3 ± 3.34 µM.
Take `COc1ccc(C=NNC(=O)C(C)c2ccc(-c3ccccc3)c(F)c2)c(OC)c1OC` (stereo not drawn) [Compound 9, 2-(2-Fluoro-[1,1′-biphenyl]-4-yl)-N′-(2,3,4-trimethoxybenzylidene)propanehydrazide]: the concentration for half-maximal inhibition (IC50) worked out at 55.8 ± 3.04 µM.
Consider `CC(C(=O)NN=Cc1cc([N+](=O)[O-])ccc1Cl)c1ccc(-c2ccccc2)c(F)c1` (stereo not drawn) [Compound 10, N′-(2-Chloro-5-nitrobenzylidene)-2-(2-fluoro-[1,1′-biphenyl]-4-yl)propanehydrazide], for which half-maximal inhibition (IC50) required 50.7 ± 5.17 µM.
The figure for `CCOc1ccc(C=NNC(=O)C(C)c2ccc(-c3ccccc3)c(F)c2)c(OC)c1` (stereo not drawn) [Compound 11, N′-(4-Ethoxy-2-methoxybenzylidene)-2-(2-fluoro-[1,1′-biphenyl]-4-yl)propanehydrazide] is 52.7 ± 3.56 µM.
For `COc1cc(C=NNC(=O)C(C)c2ccc(-c3ccccc3)c(F)c2)ccc1F` (stereo not drawn) [Compound 12, N′-(4-Fluoro-3-methoxybenzylidene)-2-(2-fluoro-[1,1′-biphenyl]-4-yl)propanehydrazide] the value was 56.1 ± 4.89 µM.
Turning to `CCOc1cc(C=NNC(=O)C(C)c2ccc(-c3ccccc3)c(F)c2)ccc1OC` (stereo not drawn) [Compound 13, N′-(3-Ethoxy-4-methoxybenzylidene)-2-(2-fluoro-[1,1′-biphenyl]-4-yl)propanehydrazide], 81 ± 8.43 µM corresponded to half-maximal inhibition (IC50). This IC50 and that of the compound before are within 1.5-fold of each other.
As to `COc1cccc(OC)c1C=NNC(=O)C(C)c1ccc(-c2ccccc2)c(F)c1` (stereo not drawn) [Compound 14, N′-(2,6-Dimethoxybenzylidene)-2-(2-fluoro-[1,1′-biphenyl]-4-yl)propanehydrazide], it took 55.7 ± 3.71 µM to reach half-maximal inhibition (IC50).
`CC(C(=O)N/N=C/c1ccc([N+](=O)[O-])cc1)c1ccc(-c2ccccc2)c(F)c1` (stereo not drawn) [Compound 15, (E)-2-(2-Fluoro-[1,1′-biphenyl]-4-yl)-N′-(4-nitrobenzylidene)propanehydrazide] came in with a concentration for half-maximal inhibition (IC50) of 28.6 ± 1.73 µM.
The figure for `COc1ccc(/C=N/NC(=O)C(C)c2ccc(-c3ccccc3)c(F)c2)c(Cl)c1OC` (stereo not drawn) [Compound 16, (E)-N′-(2-Chloro-3,4-dimethoxybenzylidene)-2-(2-fluoro-[1,1′-biphenyl]-4-yl)propanehydrazide] is 55.7 ± 3.82 µM; for `COc1cc(C=NNC(=O)C(C)c2ccc(-c3ccccc3)c(F)c2)ccc1Oc1ccccc1` (stereo not drawn) [Compound 18, 2-(2-Fluoro-[1,1′-biphenyl]-4-yl)-N′-(3-methoxy-4-phenoxybenzylidene)propanehydrazide] it is 26.5 ± 0.44 µM; for `COc1ccccc1C=NNC(=O)C(C)c1ccc(-c2ccccc2)c(F)c1` (stereo not drawn) [Compound 19, 2-(2-Fluoro-[1,1′-biphenyl]-4-yl)-N′-(2-methoxybenzylidene)propanehydrazide] it is 55.7 ± 3.82 µM.
The figure for `CC(C(=O)NN=Cc1ccc(Br)cc1)c1ccc(-c2ccccc2)c(F)c1` (stereo not drawn) [Compound 20, N′-(4-Bromobenzylidene)-2-(2-fluoro-[1,1′-biphenyl]-4-yl)propanehydrazide] is 58.8 ± 3.99 µM.
For `COc1ccc(C=NNC(=O)C(C)c2ccc(-c3ccccc3)c(F)c2)c(F)c1` (stereo not drawn) [Compound 21, N′-(2-Fluoro-4-methoxybenzylidene)-2-(2-fluoro-[1,1′-biphenyl]-4-yl)propanehydrazide] the value was 89.7 ± 8.35 µM; for `COc1cc(C=NNC(=O)C(C)c2ccc(-c3ccccc3)c(F)c2)cc(OC)c1Br` (stereo not drawn) [Compound 22, N′-(4-Bromo-3,5-dimethoxybenzylidene)-2-(2-fluoro-[1,1′-biphenyl]-4-yl)propanehydrazide], 90.7 ± 7.71 µM; for `CC(C(=O)NN=Cc1ccc(Br)cc1F)c1ccc(-c2ccccc2)c(F)c1` (stereo not drawn) [Compound 23, N′-(4-Bromo-2-fluorobenzylidene)-2-(2-fluoro-[1,1′-biphenyl]-4-yl)propanehydrazide], 86.9 ± 8.71 µM.
`COc1ccc(OC)c(C=NNC(=O)C(C)c2ccc(-c3ccccc3)c(F)c2)c1` (stereo not drawn) [Compound 24, N′-(2,5-Dimethoxybenzylidene)-2-(2-fluoro-[1,1′-biphenyl]-4-yl)propanehydrazide] displayed an IC50 of 79.2 ± 7.94 µM.
Consider `CC(C(=O)NN=Cc1cccc(C(F)(F)F)c1)c1ccc(-c2ccccc2)c(F)c1` (stereo not drawn) [Compound 25, 2-(2-Fluoro-[1,1′-biphenyl]-4-yl)-N′-(3-(trifluoromethyl)benzylidene)propanehydrazide], for which the half-inhibitory concentration (IC50) stood at 59.5 ± 4.28 µM.
The compound `CSc1ccc(C=NNC(=O)C(C)c2ccc(-c3ccccc3)c(F)c2)cc1` (stereo not drawn) [Compound 26, 2-(2-Fluoro-[1,1′-biphenyl]-4-yl)-N′-(4-(methylthio)benzylidene)propanehydrazide] displayed a half-maximal inhibitory concentration (IC50) of 78 ± 7.63 µM. This IC50 and that of the compound before are within 1.5-fold of each other.
`CC(C(=O)NN=Cc1ccc(O)c(Br)c1)c1ccc(-c2ccccc2)c(F)c1` (stereo not drawn) [Compound 27, N′-(3-Bromo-4-hydroxybenzylidene)-2-(2-fluoro-[1,1′-biphenyl]-4-yl)propanehydrazide] came in with a half-maximal inhibitory concentration (IC50) of 80 ± 8.61 µM.
For `CC(C(=O)NN=Cc1ccc(-c2ccccc2)c(F)c1)c1ccc(-c2ccccc2)c(F)c1` (stereo not drawn) [Compound 28, 2-(2-Fluoro-[1,1′-biphenyl]-4-yl)-N′-((2-fluoro-[1,1′-biphenyl]-4-yl)methylene)propanehydrazide] the value was 58.5 ± 4.28 µM; for `Cc1ccc(C=NNC(=O)C(C)c2ccc(-c3ccccc3)c(F)c2)s1` (stereo not drawn) [Compound 29, 2-(2-Fluoro-[1,1′-biphenyl]-4-yl)-N′-((5-methylthiophen-2-yl)methylene)propanehydrazide], 57.5 ± 4.27 µM.
Compound `CC(C(=O)NN=Cc1cccc(O)c1O)c1ccc(-c2ccccc2)c(F)c1` (stereo not drawn) [Compound 30, N′-(2,3-Dihydroxybenzylidene)-2-(2-fluoro-[1,1′-biphenyl]-4-yl)propanehydrazide] yielded a half-inhibitory concentration (IC50) of 18.9 ± 0.61 µM.
For `CC(C(=O)NN=Cc1ccccc1[N+](=O)[O-])c1ccc(-c2ccccc2)c(F)c1` (stereo not drawn) [Compound 31, N′-(2-Nitrobenzylidene)-2-(2-fluoro-[1,1′-biphenyl]-4-yl)propanehydrazide] the value was 28.1 ± 1.26 µM.
